ChEMBL document CHEMBL1649443, “Novel S-adenosylmethionine decarboxylase inhibitors for the treatment of human African trypanosomiasis” (Antimicrob Agents Chemother, 2009)
pIC50: −log10 of the molar value. Activity calls are given as the source filed them.

Columns and labels:
[1] = test system: Trypanosoma brucei rhodesiense; experiment: Antiparasitic activity against Trypanosoma brucei rhodesiense STIB 900 clone after 72 hrs by Alamar blue assay; assay type: functional, organism-based; details: STIB 900, 72 h
[2] = Permeability of the compound after 4 hrs by PAMPA assay; assay type: ADME; details: read-out: permeability
[3] = Metabolic stability in rat liver microsomes assessed as intrinsic clearance up to 45 mins by LC/MS/MS analysis; assay type: ADME, Microsome
[4] = Metabolic stability in human liver microsomes assessed as intrinsic clearance up to 45 mins by LC/MS/MS analysis; assay type: ADME, Microsome
[5] = Metabolic stability in rat hepatocytes assessed as intrinsic clearance up to 45 mins by LC/MS/MS analysis; assay type: ADME, cell-based, Liver, Hepatocyte
[6] = Metabolic stability in human hepatocytes assessed as intrinsic clearance up to 45 mins by LC/MS/MS analysis; assay type: ADME, cell-based, Liver, Hepatocyte
CYP3A4 = CYP3A4 (Homo sapiens, UniProt P08684); experiment: (§1) Inhibition of human cytochrome P450 3A4; details: human
CYP2D6 = CYP2D6 (Homo sapiens, UniProt P10635); experiment: (§2) Inhibition of human cytochrome P450 2D6; details: human
CYP2C9 = CYP2C9 (Homo sapiens, UniProt P11712); experiment: (§3) Inhibition of human cytochrome P450 2C9; details: human
CYP2C19 = CYP2C19 (Homo sapiens, UniProt P33261); experiment: (§4) Inhibition of human cytochrome P450 2C19; details: human
CYP1A2 = biological target: T1, CYP1A2 (Homo sapiens, UniProt P05177); experiment: (§5) Inhibition of human cytochrome P450 1A2; details: human
T1 sequence (P05177 whole entry): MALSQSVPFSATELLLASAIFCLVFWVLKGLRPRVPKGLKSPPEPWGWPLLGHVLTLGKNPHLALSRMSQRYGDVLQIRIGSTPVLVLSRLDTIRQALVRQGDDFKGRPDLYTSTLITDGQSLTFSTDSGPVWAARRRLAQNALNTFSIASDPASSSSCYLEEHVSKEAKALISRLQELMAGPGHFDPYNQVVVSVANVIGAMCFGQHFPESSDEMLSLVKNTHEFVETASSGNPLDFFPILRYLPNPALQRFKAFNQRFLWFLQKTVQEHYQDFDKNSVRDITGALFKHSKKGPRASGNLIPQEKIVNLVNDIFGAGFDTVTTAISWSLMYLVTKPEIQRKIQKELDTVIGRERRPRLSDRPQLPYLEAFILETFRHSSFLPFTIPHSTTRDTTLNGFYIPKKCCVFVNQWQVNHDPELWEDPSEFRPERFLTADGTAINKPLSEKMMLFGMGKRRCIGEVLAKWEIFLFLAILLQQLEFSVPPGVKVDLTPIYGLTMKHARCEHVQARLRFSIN

[7] = Protein binding in human plasma at pH 7.4 after 4 hrs; assay type: ADME, cell-free; details: read-out: PPB (converted)
[8] = Protein binding in mouse plasma at pH 7.4 after 4 hrs; assay type: ADME, cell-free; details: read-out: PPB (converted)
[9] = Tmax in rat at 10 mg/kg, po; assay type: ADME, organism-based; design: dose 10 mg/kg, route oral; details: in vivo
In short: (§6)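 Rat groups of six, split into two subgroups to limit blood collections, dosed i.v. or p.o. Blood sampled at 15 min, 30 min, 2 h, 4 h, 8 h and 24 h. Drug levels measured by LC-MS-MS. Two separate rat studies were run.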

[10] = Cmax in rat at 10 mg/kg, po; assay type: ADME, organism-based; design: dose 10 mg/kg, route oral; details: in vivo; in short: as §6
[11] = AUC in rat at 3 mg/kg, iv; assay type: ADME, organism-based; design: dose 3 mg/kg, route intravenous; details: plasma
[12] = AUC in rat at 10 mg/kg, po; assay type: ADME, organism-based; design: dose 10 mg/kg, route oral; details: plasma; in short: as §6
Rattus norvegicus [13] = experiment: Half life in rat at 3 mg/kg, iv; assay type: ADME, organism-based; design: dose 3 mg/kg, route intravenous; details: in vivo
[14] = Half life in rat at 10 mg/kg, po; assay type: ADME, organism-based; design: dose 10 mg/kg, route oral; details: in vivo; in short: as §6
Rattus norvegicus [15] = experiment: Volume of distribution at steady state in rat at 3 mg/kg, iv; assay type: ADME, organism-based; design: dose 3 mg/kg, route intravenous; details: in vivo
[16] = Oral bioavailability in rat at 10 mg/kg, po; assay type: ADME, organism-based; details: in vivo; in short: as §6
[17] = AUC in mouse blood at 50 mg/kg, ip administered as single dose; assay type: ADME, organism-based; design: dose 50 mg/kg, route intraperitoneal
[18] = AUC in mouse brain at 50 mg/kg, ip administered as single dose; assay type: ADME, organism-based; design: dose 50 mg/kg, route intraperitoneal
[19] = Half life in mouse at 50 mg/kg, ip administered as single dose; assay type: ADME, organism-based; design: dose 50 mg/kg, route intraperitoneal; details: in vivo
[20] = Cmax in mouse blood at 50 mg/kg, ip administered as single dose; assay type: ADME, organism-based; design: dose 50 mg/kg, route intraperitoneal
[21] = Cmax in mouse brain at 50 mg/kg, ip administered as single dose; assay type: ADME, organism-based; design: dose 50 mg/kg, route intraperitoneal
[22] = test system: Trypanosoma brucei brucei; experiment: Antiparasitic activity against Trypanosoma brucei brucei STIB 795 infected in mouse assessed as mean survival days at 50 mg/kg, ip qd for 4 days administered on 3rd day of infection (reference value: 6.75 days); assay type: functional; details: route intraperitoneal
[23] = test system: Trypanosoma brucei brucei; experiment: Antiparasitic activity against Trypanosoma brucei brucei LAB 110 EATRO infected in mouse assessed as mean survival days at 50 mg/kg/day, ip qd for 7 days administered on 1st day of infection and measured through day 40 post infection; assay type: functional; details: route intraperitoneal
In short: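 Mice in groups of five, infected i.p. on day 0 with 2.5 × 10^5 T. b. brucei LAB 110 EATRO parasites; i.p. dosing began day 1. Parasitemia checked twice weekly by microscopy of at least 20 fields of wet blood smears through day 40, with animals considered cured only when clear through day 40.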

[24] = test system: Trypanosoma brucei brucei; experiment: Antiparasitic activity against Trypanosoma brucei brucei STIB 795 infected in mouse assessed as parasitemia cure incidence at 50 mg/kg, ip qd for 4 days administered on 3rd day of infection; assay type: functional, organism-based; design: dose 50 mg/kg
[25] = test system: Trypanosoma brucei brucei; experiment: Antiparasitic activity against Trypanosoma brucei brucei LAB 110 EATRO infected in mouse assessed as parasitemia cure incidence at 50 mg/kg/day, ip qd for 7 days administered on 1st day of infection and measured through day 40 post infection; assay type: functional, organism-based
in vivo = details: mouse, brain, ip, 50 mg/kg
[26] = Kinetic solubility in phosphate-buffered saline at pH 7.4 after 16 to 24 hrs by UV spectrophotometry
[27] = test system: Trypanosoma brucei brucei; experiment: Antiparasitic activity against Trypanosoma brucei brucei LAB 110 EATRO infected in mouse assessed as mean survival days at 50 mg/kg/day, ip administered on 1st day of infection and measured through day 40 post infection; details: route intraperitoneal
[28] = test system: Trypanosoma brucei brucei; experiment: Antiparasitic activity against Trypanosoma brucei brucei LAB 110 EATRO infected in mouse assessed as parasitemia cure incidence at 50 mg/kg/day, ip administered on 1st day of infection and measured through day 40 post infection
Cytochrome P450 3A4 = Cytochrome P450 3A4 (Homo sapiens, UniProt P08684); experiment: as §1
Cytochrome P450 2D6 = Cytochrome P450 2D6 (Homo sapiens, UniProt P10635); experiment: as §2
Cytochrome P450 2C9 = Cytochrome P450 2C9 (Homo sapiens, UniProt P11712); experiment: as §3
Cytochrome P450 2C19 = Cytochrome P450 2C19 (Homo sapiens, UniProt P33261); experiment: as §4
Cytochrome P450 1A2 = biological target: T2, Cytochrome P450 1A2 (Homo sapiens, UniProt P05177); experiment: as §5
T2 sequence (P05177 whole entry): T1 sequence (P05177 whole entry)

[29] = Metabolic stability in rat plasma assessed as compound remaining after 4 hrs; assay type: ADME, cell-free; details: read-out: Stability
[30] = Metabolic stability in human assessed as compound remaining plasma after 4 hrs; assay type: ADME, cell-free; details: read-out: Stability
[31] = Permeability across apical to basolateral side of human Caco2 cells; assay type: ADME, cell-based; details: Caco-2, read-out: permeability
[32] = Permeability across basolateral to apical side of human Caco2 cells; assay type: ADME, cell-based; details: Caco-2, read-out: permeability
[33] = test system: Trypanosoma brucei brucei; experiment: Antiparasitic activity against Trypanosoma brucei brucei LAB 110 EATRO infected in mouse assessed as mean survival days at 50 mg/kg/day, ip bid for 4 days administered on 1st day of infection and measured through day 40 post infection; assay type: functional; details: route intraperitoneal
[34] = Metabolic stability in rat whole blood assessed as compound remaining; assay type: ADME, tissue-based
[35] = Partition coefficient in RBCs; assay type: ADME, cell-based; details: erythrocyte
[36] = test system: Trypanosoma brucei brucei; experiment: Antiparasitic activity against Trypanosoma brucei brucei LAB 110 EATRO infected in mouse assessed as parasitemia cure incidence at 50 mg/kg/day, ip bid for 4 days administered on 1st day of infection and measured through day 40 post infection; assay type: functional, organism-based
In short: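 Mice, groups of five, infected i.p. on day 0 with 2.5 × 10^5 parasites; dosing from day 1 at 50 mg/kg/day i.p., given either once daily for 7 days or split twice daily for 4 days. Treatment controls got pentamidine 2 mg/kg QD i.p. for 4 days. Read-out was microscopy of ≥20 fields of wet blood smears twice weekly to day 40; cure means no parasites.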

Chain of Cytochrome P450 2D6 (P10635 whole entry): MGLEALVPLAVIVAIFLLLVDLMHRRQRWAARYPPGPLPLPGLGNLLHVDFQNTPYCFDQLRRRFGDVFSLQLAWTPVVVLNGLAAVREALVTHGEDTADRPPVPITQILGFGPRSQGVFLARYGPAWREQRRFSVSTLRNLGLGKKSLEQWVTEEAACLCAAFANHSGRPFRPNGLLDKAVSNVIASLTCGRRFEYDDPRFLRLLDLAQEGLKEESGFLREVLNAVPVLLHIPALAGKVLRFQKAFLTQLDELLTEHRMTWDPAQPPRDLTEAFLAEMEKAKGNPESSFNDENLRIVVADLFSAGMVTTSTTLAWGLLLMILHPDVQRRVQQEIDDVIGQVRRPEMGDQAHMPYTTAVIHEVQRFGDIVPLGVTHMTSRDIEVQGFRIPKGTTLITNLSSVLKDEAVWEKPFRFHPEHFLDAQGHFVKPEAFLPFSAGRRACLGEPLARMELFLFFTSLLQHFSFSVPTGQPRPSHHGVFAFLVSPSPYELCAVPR
Chain of Cytochrome P450 2C19 (P33261 whole entry): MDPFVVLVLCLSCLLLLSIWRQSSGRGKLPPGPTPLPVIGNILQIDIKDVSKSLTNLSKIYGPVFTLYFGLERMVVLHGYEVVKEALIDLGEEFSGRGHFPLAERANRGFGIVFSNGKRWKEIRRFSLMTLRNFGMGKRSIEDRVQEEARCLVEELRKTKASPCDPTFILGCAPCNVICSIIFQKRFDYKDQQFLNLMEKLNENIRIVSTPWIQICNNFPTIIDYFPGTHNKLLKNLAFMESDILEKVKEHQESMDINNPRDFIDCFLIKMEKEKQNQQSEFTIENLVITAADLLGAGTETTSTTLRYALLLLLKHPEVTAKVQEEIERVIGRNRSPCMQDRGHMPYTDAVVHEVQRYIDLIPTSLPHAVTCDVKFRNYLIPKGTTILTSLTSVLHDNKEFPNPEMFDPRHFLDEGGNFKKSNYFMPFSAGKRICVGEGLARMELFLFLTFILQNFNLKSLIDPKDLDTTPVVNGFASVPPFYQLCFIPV
Chain of Cytochrome P450 3A4 (P08684 whole entry): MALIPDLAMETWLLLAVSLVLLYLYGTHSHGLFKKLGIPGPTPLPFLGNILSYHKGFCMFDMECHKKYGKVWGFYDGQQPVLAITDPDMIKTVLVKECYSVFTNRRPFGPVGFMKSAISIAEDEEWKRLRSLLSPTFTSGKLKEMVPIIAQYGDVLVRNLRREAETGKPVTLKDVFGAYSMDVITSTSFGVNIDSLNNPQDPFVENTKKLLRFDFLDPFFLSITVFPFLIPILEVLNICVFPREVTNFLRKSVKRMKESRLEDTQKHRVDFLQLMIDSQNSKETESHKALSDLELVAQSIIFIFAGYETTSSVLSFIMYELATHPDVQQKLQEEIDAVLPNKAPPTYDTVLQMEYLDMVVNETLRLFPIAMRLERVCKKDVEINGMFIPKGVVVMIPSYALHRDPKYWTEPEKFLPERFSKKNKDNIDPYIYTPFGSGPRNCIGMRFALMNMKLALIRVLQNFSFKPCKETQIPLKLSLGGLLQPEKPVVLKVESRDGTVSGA
Chain of Cytochrome P450 2C9 (P11712 whole entry): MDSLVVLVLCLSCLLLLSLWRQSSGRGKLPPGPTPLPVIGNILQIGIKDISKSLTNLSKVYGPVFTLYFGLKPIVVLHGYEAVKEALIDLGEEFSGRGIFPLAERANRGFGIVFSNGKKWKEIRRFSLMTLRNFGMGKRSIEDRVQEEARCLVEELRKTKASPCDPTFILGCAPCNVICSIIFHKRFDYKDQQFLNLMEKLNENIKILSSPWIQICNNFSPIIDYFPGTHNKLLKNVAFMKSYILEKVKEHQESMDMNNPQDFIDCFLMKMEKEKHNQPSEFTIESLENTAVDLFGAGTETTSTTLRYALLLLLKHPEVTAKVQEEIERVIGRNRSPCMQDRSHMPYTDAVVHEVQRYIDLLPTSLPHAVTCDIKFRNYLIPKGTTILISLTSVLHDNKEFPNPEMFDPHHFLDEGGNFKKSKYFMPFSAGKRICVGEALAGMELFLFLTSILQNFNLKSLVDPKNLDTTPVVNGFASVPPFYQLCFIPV
Chain of CYP2D6 (P10635 whole entry): as the sequence (P10635 whole entry) above
Chain of CYP2C19 (P33261 whole entry): as the sequence (P33261 whole entry) above
Chain of CYP3A4 (P08684 whole entry): as the sequence (P08684 whole entry) above
Chain of CYP2C9 (P11712 whole entry): as the sequence (P11712 whole entry) above

Structure (SMILES) | pIC50 [1] | Papp at 4 h [2] | CLint scaled [3] | CLint scaled [4] | CLint scaled [5] | CLint scaled [6] | fraction unbound at 4 h [7] | fraction unbound at 4 h [8] | AUC [17] | AUC [18] | half-life [19] | Cmax [20] | Cmax [21] | Survival [22] | Kp (in vivo) | solubility kinetic [26] | Survival [27] | pIC50 (Cytochrome P450 3A4) | pIC50 (Cytochrome P450 2D6) | pIC50 (Cytochrome P450 2C9) | also measured
Cc1nc(N)c2ncn([C@@H]3O[C@H](CN(C)C/C=C\CN)[C@@H](O)[C@H]3O)c2n1 | 10.00 | 0.22 ×10⁻⁶ cm/s | < 11 mL/min/kg | < 4.2 mL/min/kg | < 11 mL/min/kg | < 4.2 mL/min/kg | 0.588 | 0.643 | 17900 ng·h/mL | 1300 ng·h/mL | 7.43 h | 36900 ng/mL | 660 ng/mL | >30 days | 7.28 | > 49 µg/mL | >40 days |  |  |  | pIC50 (CYP3A4): < 5.30; pIC50 (CYP2D6): < 5.30; pIC50 (CYP2C9): < 5.30; pIC50 (CYP2C19): < 5.30; pIC50 (CYP1A2): < 5.30; Tmax [9]: 0.25 h; Cmax [10]: 39 ng/mL; AUC [11]: 681 ng·h/mL; AUC [12]: 49 ng·h/mL; t1/2 (Rattus norvegicus [13]): 3.17 h; half-life [14]: 1.53 h; Vdss (Rattus norvegicus [15]): 853 L/kg; bioavailability [16]: 2.1%; Survival [23]: >40 days; Activity [24]: Active; Activity [25]: Active; Activity [28]: Active
CN(C/C=C\CN)C[C@H]1O[C@@H](n2cnc3c(N)ncnc32)[C@H](O)[C@@H]1O | 8.85 | 0.13 ×10⁻⁶ cm/s | < 11 mL/min/kg | < 4.2 mL/min/kg | < 11 mL/min/kg | < 4.2 mL/min/kg | 0.271 | 0.302 | 20700 ng·h/mL | 360 ng·h/mL | 2.48 h | 44800 ng/mL | 80 ng/mL | >30 days | 1.7 | > 47 µg/mL | >40 days | < 5.30 | < 5.30 | < 5.30 | pIC50 (Cytochrome P450 2C19): < 5.30; pIC50 (Cytochrome P450 1A2): < 5.30; remaining at 4 h [29]: 100%; remaining at 4 h [30]: 100%; Papp A→B [31]: 3.25 ×10⁻⁶ cm/s; Papp B→A [32]: 2.7 ×10⁻⁶ cm/s; Survival [33]: >40 days; Stability [34]: 100%; Partition coefficient [35]: 0.28; Activity [36]: Active
CN(C/C=C\CN)C[C@H]1O[C@@H](n2cnc3c(N)ncnc32)[C@H](F)[C@@H]1O | 6.76 |  | < 11 mL/min/kg | < 4.2 mL/min/kg | < 11 mL/min/kg | < 4.2 mL/min/kg | 0.767 | 0.523 | 16300 ng·h/mL | 140 ng·h/mL | 1.93 h | 33000 ng/mL | 30 ng/mL |  | 0.86 | > 47 µg/mL |  | < 5.30 | < 5.30 | < 5.30 | pIC50 (Cytochrome P450 2C19): < 5.30; pIC50 (Cytochrome P450 1A2): < 5.30
